Legend:
Carboxypeptidase A1 [1] = target: T1, Carboxypeptidase A1 (Bos taurus, UniProt P00730); assay: Inhibition of bovine carboxypeptidase A using N-(4-methoxyphenylazoformyl)-Phe-OH as substrate preincubated for 2 mins followed by susbtrate addition measured for 15 mins at 30 secs interval
T1 sequence (P00730 whole entry): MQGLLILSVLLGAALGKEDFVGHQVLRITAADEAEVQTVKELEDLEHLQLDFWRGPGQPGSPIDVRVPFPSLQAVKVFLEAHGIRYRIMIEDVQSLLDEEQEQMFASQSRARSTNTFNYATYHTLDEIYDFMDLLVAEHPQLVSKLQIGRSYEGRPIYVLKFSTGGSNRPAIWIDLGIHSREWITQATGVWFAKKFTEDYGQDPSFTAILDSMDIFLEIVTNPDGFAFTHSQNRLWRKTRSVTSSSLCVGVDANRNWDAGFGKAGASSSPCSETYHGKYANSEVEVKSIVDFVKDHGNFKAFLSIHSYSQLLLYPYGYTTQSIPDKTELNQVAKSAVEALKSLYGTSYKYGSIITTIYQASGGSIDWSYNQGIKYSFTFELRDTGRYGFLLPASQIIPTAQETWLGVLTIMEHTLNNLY
Outline: (§1)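 Compound was pre-incubated with enzyme before the activity assay, either briefly (2 min) or long (3 h), to test for time-dependent inhibition.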

Carboxypeptidase A1 [2] = target: T1, Carboxypeptidase A1; assay: Inhibition of bovine carboxypeptidase A using N-(4-methoxyphenylazoformyl)-Phe-OH as substrate preincubated for 3 hrs followed by susbtrate addition measured for 15 mins at 30 secs interval; outline: as §1
[3] = target: T2, Carboxypeptidase A1 (Homo sapiens) (UniProt P15085); assay: (§2) Irreversible inhibition of recombinant human carboxypeptidase A1 expressed in Pichia pastoris using N-(4-methoxyphenylazoformyl)-Phe-OH as substrate measured for 600 secs by double reciprocal plot analysis
T2 sequence (whole entry): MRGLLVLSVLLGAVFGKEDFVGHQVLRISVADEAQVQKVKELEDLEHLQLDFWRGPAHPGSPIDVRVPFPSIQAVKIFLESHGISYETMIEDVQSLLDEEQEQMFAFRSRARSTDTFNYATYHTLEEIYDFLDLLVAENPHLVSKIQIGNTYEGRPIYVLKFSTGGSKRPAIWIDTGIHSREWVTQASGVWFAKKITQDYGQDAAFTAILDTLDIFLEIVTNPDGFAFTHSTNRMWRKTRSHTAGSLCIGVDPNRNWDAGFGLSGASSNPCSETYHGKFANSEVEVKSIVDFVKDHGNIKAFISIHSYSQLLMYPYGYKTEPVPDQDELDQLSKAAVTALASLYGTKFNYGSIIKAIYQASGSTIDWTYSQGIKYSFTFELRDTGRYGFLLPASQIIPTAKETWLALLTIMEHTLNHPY

Carboxypeptidase A1 [4] = target: T3, Carboxypeptidase A1 (Homo sapiens, UniProt P15085); assay: as §2; conditions: read-out: Ki(app)
T3 sequence (P15085 whole entry): T2 sequence (whole entry)

Row | Structure (SMILES) | IC50 (Carboxypeptidase A1 [1]) [µM] | IC50 (Carboxypeptidase A1 [2]) [µM] | Kinact [3] [min⁻¹] | Ki (Carboxypeptidase A1 [4]) [µM]
1 | O=C(O)[C@@H](Cc1ccc(I)cc1)[C@@H]1CO1 (racemic) | 48.3 | 1.04 | 0.6 | 413
2 | O=C(O)[C@@H](CCc1ccccc1)[C@@H]1CS1 (racemic) |  | 16.4 |  | 
3 | O=C(O)[C@@H](Cc1ccc(F)cc1)[C@@H]1CO1 (racemic) | 21.9 | 0.51 | 0.71 | 238
4 | O=C(O)[C@@H](CC1CC1)[C@@H]1CO1 (racemic) | 276 | 11.2 |  | 
5 | CCC[C@H](C(=O)O)[C@@H]1CO1 (racemic) | 115 | 1.13 |  | 
6 | O=C(O)[C@@H](Cc1ccc(F)cc1)[C@H]1CS1 (racemic) | 18.7 | 0.47 | 0.47 | 60.4
7 | O=C(O)[C@@H](Cc1ccc(I)cc1)[C@H]1CS1 (racemic) | 46.3 | 0.96 | 0.69 | 289
8 | CCC[C@H](C(=O)O)[C@@H]1CS1 (racemic) | 31.9 | 0.6 | 0.82 | 294
9 | CC(C)C[C@H](C(=O)O)[C@H]1CS1 (racemic) |  | 31.9 |  | 
10 | CC(C)C[C@H](C(=O)O)[C@@H]1CS1 (racemic) | 14 | 0.26 | 0.52 | 56
11 | CC(C)C[C@H](C(=O)O)[C@H]1CO1 (racemic) |  | 0.57 |  | 
12 | CC(C)C[C@H](C(=O)O)[C@@H]1CO1 (racemic) |  | 33.1 |  | 
13 | O=C(O)[C@@H](CCc1ccccc1)[C@@H]1CO1 (racemic) |  | 8.25 |  | 
14 | O=C(O)[C@@H](CC1CC1)[C@H]1CS1 (racemic) | 174 | 1.8 |  | 
15 | O=C(O)[C@@H](CC1CCC1)[C@@H]1CO1 (racemic) | 57.9 | 1.13 |  | 
16 | O=C(O)[C@@H](CC1CCC1)[C@H]1CS1 (racemic) | 60 | 0.97 |  | 

From ChEMBL document CHEMBL4138140, “Discovery of Mechanism-Based Inactivators for Human Pancreatic Carboxypeptidase A from a Focused Synthetic Library” (ACS Med Chem Lett, 2017)
